From ChEMBL document CHEMBL4665734, “Optimization of globomycin analogs as novel gram-negative antibiotics” (Bioorg Med Chem Lett, 2020)
Values after ≈ are worked out from the molar mass of the structure shown. Each block holds one compound with its values, some of them ahead of it. Starred links: 1 amine or outer side, 2 acyl side, 3 side chain; linkers in the order of their positions; H or OH if unused. Non-standard residues stand in square brackets, D forms with d. Residues, ends and D or L forms follow the SMILES beside them. Groups on a side chain read outwards from the residue. *: point of attachment. X6 = C[C@H](CO[C@H](CC1C[C@H]2CC[C@@H](C1)C2)[C@@H](C)C(=O)[*:2])N[*:1]; X10 = CCCCCC[C@@H](OC[C@@H](CC)N[*:1])[C@@H](C)C(=O)[*:2]; X1 = CCCCCC[C@@H](OC[C@@H](C)N[*:1])[C@@H](C)C(=O)[*:2]; X8 = CCCCCC[C@@H](O[C@@H](C)CN[*:1])[C@@H](C)C(=O)[*:2]; X7 = CCCCCC[C@@H](O[C@H](C)CN[*:1])[C@@H](C)C(=O)[*:2]; X4 = CCCCCCN(CCN[*:1])[C@@H](C)C(=O)[*:2]; Gly(cHept) = N[C@H](C(=O)O)C1CCCCCC1; Propyl(3-guanidino) = N=C(N)NCCC*; aThr = C[C@H](O)[C@H](N)C(=O)O; NMeL = CN[C@@H](CC(C)C)C(=O)O; Chg = N[C@H](C(=O)O)C1CCCCC1; NMeNva = CCC[C@H](NC)C(=O)O; Propyl(3-NMe2) = CN(C)CCC*; X13 = N[C@H]1C[C@H](N*)C1; hSer = N[C@@H](CCO)C(=O)O; X14 = NCCN1CC[C@H](*)C1; Dap = NC[C@H](N)C(=O)O; Propyl(3-NH2) = NCCC*; CO = O=C([*:1])[*:2]; X12 = NCC(CN)*; X5 = NCCCNCCC*; X11 = NCCCC*

Key:
[1] = Lipophilicity, logD of the compound at pH 7.4; details: buffer, pH 7.4, logD
Escherichia coli = test: Inhibition of LspA in Escherichia coli CFT073imp4213 harboring outer membrane-permeable mutant assessed as inhibition of bacterial growth
Procedure, shortened: (§1)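 Read-out is the minimum inhibitory concentration, reported in µM.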

Escherichia coli CFT073 = test: Inhibition of LspA in wild type Escherichia coli CFT073 assessed as inhibition of bacterial growth; procedure, shortened: as §1
[2] = Growth inhibition of Staphylococcus aureus USA300
[3] = Stability of the compound in human plasma assessed as parent compound remaining after 24 hrs; format: ADME, cell-free; details: read-out: Stabilty
Procedure, shortened: (§2)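 Test compound incubated for 24 hour in human, rat or mouse plasma. Stability is reported as the percentage of parent compound remaining.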

[4] = Stability of the compound in mouse plasma assessed as parent compound remaining after 24 hrs; format: ADME, cell-free; details: read-out: Stabilty; procedure, shortened: as §2
[5] = Protein binding in rat plasma; format: ADME, cell-free; details: read-out: PPB (converted)
[6] = Protein binding in mouse plasma; format: ADME, cell-free; details: read-out: PPB (converted)
[7] = Clearance in iv dosed mouse; format: ADME, organism-based; details: in vivo
[8] = Half life in iv dosed mouse; format: ADME, organism-based; details: in vivo
Enterobacter cloacae = test: Inhibition of LspA in Enterobacter cloacae assessed as inhibition of bacterial growth
Klebsiella pneumoniae = test: Inhibition of LspA in Klebsiella pneumoniae assessed as inhibition of bacterial growth
Pseudomonas aeruginosa = test: Inhibition of LspA in Pseudomonas aeruginosa assessed as inhibition of bacterial growth
Acinetobacter baumannii = test: Inhibition of LspA in Acinetobacter baumannii assessed as inhibition of bacterial growth
Jurkat = test: Cytotoxicity against human Jurkat cells; format: cell-based
Procedure, shortened: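 Jurkat cell growth assay. Result reported as antiproliferative EC50.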

Compound: CCCCCC[C@H]1OC[C@@H](C)NC(=O)[C@H](COCCCN)NC(=O)[C@H](CN)NC(=O)[C@H](C2CCCCC2)NC(=O)[C@H](CC(C)C)N(C)C(=O)[C@@H]1C (cyclo([Chg][Dap]S(Propyl(3-NH2))[X1][NMeL]))
logD [1]: 1.5
MIC (Escherichia coli): 0.28 µM (≈ 0.203 µg/mL)
MIC (Escherichia coli CFT073): 11 µM (≈ 7.96 µg/mL)
MIC [2]: 100 µM (≈ 72.4 µg/mL)

Compound: CCCCCC[C@H]1OC[C@@H](C)NC(=O)[C@H](COCCCN(C)C)NC(=O)[C@H](CN)NC(=O)[C@H](C2CCCCC2)NC(=O)[C@H](CC(C)C)N(C)C(=O)[C@@H]1C (cyclo([Chg][Dap]S(Propyl(3-NMe2))[X1][NMeL]))
logD [1]: 2.1
MIC (Escherichia coli): 0.39 µM (≈ 0.293 µg/mL)
MIC (Escherichia coli CFT073): 25 µM (≈ 18.8 µg/mL)
MIC [2]: 100 µM (≈ 75.2 µg/mL)

Compound: CCCCCC[C@H]1OC[C@@H](C)NC(=O)[C@H](COCCCNC(=N)N)NC(=O)[C@H](CN)NC(=O)[C@H](C2CCCCC2)NC(=O)[C@H](CC(C)C)N(C)C(=O)[C@@H]1C (cyclo([Chg][Dap]S(Propyl(3-guanidino))[X1][NMeL]))
logD [1]: 2
MIC (Escherichia coli): 0.2 µM (≈ 0.153 µg/mL)
MIC (Escherichia coli CFT073): 4.4 µM (≈ 3.37 µg/mL)
MIC [2]: 5 µM (≈ 3.83 µg/mL)

Compound: CCCCCC[C@H]1OC[C@@H](C)NC(=O)[C@H](COCCCCN)NC(=O)[C@H](CN)NC(=O)[C@H](C2CCCCC2)NC(=O)[C@H](CC(C)C)N(C)C(=O)[C@@H]1C (cyclo([Chg][Dap]S(X11)[X1][NMeL]))
logD [1]: 1.7
MIC (Escherichia coli): 0.18 µM (≈ 0.133 µg/mL)
MIC (Escherichia coli CFT073): 7 µM (≈ 5.17 µg/mL)
MIC [2]: 56 µM (≈ 41.3 µg/mL)

Compound: CCCCCCN1CCNC(=O)[C@H]([C@H](C)O)NC(=O)[C@H](CN)NC(=O)[C@H](C2CCCCC2)NC(=O)[C@H](CC(C)C)N(C)C(=O)[C@@H]1C (cyclo([Chg][Dap][aThr][X4][NMeL]))
remaining at 24 h [3]: 95%
remaining at 24 h [4]: 112%
MIC (Escherichia coli): 0.5 µM (≈ 0.326 µg/mL)
MIC (Escherichia coli CFT073): 25 µM (≈ 16.3 µg/mL)
MIC [2]: > 100 µM

Compound: CCCCCC[C@H]1O[C@H](C)CNC(=O)[C@H]([C@H](C)O)NC(=O)[C@H](CN)NC(=O)[C@H](C2CCCCC2)NC(=O)[C@H](CC(C)C)N(C)C(=O)[C@@H]1C (cyclo([Chg][Dap][aThr][X7][NMeL]))
remaining at 24 h [3]: 100%
remaining at 24 h [4]: 92%
MIC (Escherichia coli): 0.4 µM (≈ 0.272 µg/mL)
MIC (Escherichia coli CFT073): 35 µM (≈ 23.8 µg/mL)
MIC [2]: 100 µM (≈ 68.1 µg/mL)

Compound: CCCCCC[C@H]1O[C@@H](C)CNC(=O)[C@H]([C@H](C)O)NC(=O)[C@H](CN)NC(=O)[C@H](C2CCCCC2)NC(=O)[C@H](CC(C)C)N(C)C(=O)[C@@H]1C (cyclo([Chg][Dap][aThr][X8][NMeL]))
remaining at 24 h [3]: 91%
remaining at 24 h [4]: 101%
MIC (Escherichia coli): 0.1 µM (≈ 0.0681 µg/mL)
MIC (Escherichia coli CFT073): 12 µM (≈ 8.17 µg/mL)
MIC [2]: 100 µM (≈ 68.1 µg/mL)

Compound: CCCCCC[C@H]1OC[C@@H](CC)NC(=O)[C@H]([C@H](C)O)NC(=O)[C@H](CN)NC(=O)[C@H](C2CCCCC2)NC(=O)[C@H](CC(C)C)N(C)C(=O)[C@@H]1C (cyclo([Chg][Dap][aThr][X10][NMeL]))
remaining at 24 h [3]: 101%
remaining at 24 h [4]: 87%
MIC (Escherichia coli): 0.024 µM (≈ 0.0167 µg/mL)
MIC (Escherichia coli CFT073): 2.2 µM (≈ 1.53 µg/mL)
MIC [2]: 50 µM (≈ 34.7 µg/mL)

logD [1]: 0.2
fraction unbound [5]: 0.026
fraction unbound [6]: 0.004
clearance [7]: 68 mL/min/kg
half-life [8]: 2.5 h
MIC (Escherichia coli CFT073): 0.78 µM (≈ 0.639 µg/mL)
MIC (Enterobacter cloacae): 1.6 µM (≈ 1.31 µg/mL)
MIC (Klebsiella pneumoniae): 1.6 µM (≈ 1.31 µg/mL)
MIC (Pseudomonas aeruginosa): 12 µM (≈ 9.83 µg/mL)
MIC (Acinetobacter baumannii): 25 µM (≈ 20.5 µg/mL)
Compound: CCC[C@H]1C(=O)N[C@@H](C2CCCCCC2)C(=O)N[C@@H](CN)C(=O)N[C@@H](COCCCNCCCN)C(=O)N[C@H](C)CO[C@H](CC2C[C@H]3CC[C@@H](C2)C3)[C@@H](C)C(=O)N1C (stereo partly drawn) (cyclo([Dap]S(X5)[X6][NMeNva][Gly(cHept)]))
MIC [2]: 12 µM (≈ 9.83 µg/mL)
EC50 (Jurkat): > 100 µM

Compound: CCCCCC[C@H]1OC[C@@H](C)NC(=O)[C@H](COCCCCN)NC(=O)[C@H](CN)NC(=O)[C@H](C2CCCCCC2)NC(=O)[C@H](CCC)N(C)C(=O)[C@@H]1C (cyclo([Dap]S(X11)[X1][NMeNva][Gly(cHept)]))
logD [1]: 1.8
MIC (Escherichia coli): 0.14 µM (≈ 0.103 µg/mL)
MIC (Escherichia coli CFT073): 6.3 µM (≈ 4.65 µg/mL)
MIC [2]: 71 µM (≈ 52.4 µg/mL)

Compound: CCCCCC[C@H]1OC[C@@H](C)NC(=O)[C@H](COC(CN)CN)NC(=O)[C@H](CN)NC(=O)[C@H](C2CCCCCC2)NC(=O)[C@H](CCC)N(C)C(=O)[C@@H]1C (cyclo([Dap]S(X12)[X1][NMeNva][Gly(cHept)]))
logD [1]: 1.1
MIC (Escherichia coli): 0.55 µM (≈ 0.406 µg/mL)
MIC (Escherichia coli CFT073): 3.1 µM (≈ 2.29 µg/mL)
MIC [2]: 50 µM (≈ 37 µg/mL)

Compound: CCCCCC[C@H]1OC[C@@H](C)NC(=O)[C@H](CO[C@H]2CCN(CCN)C2)NC(=O)[C@H](CN)NC(=O)[C@H](C2CCCCCC2)NC(=O)[C@H](CCC)N(C)C(=O)[C@@H]1C (cyclo([Dap]S(X14)[X1][NMeNva][Gly(cHept)]))
logD [1]: 1.6
MIC (Escherichia coli): 0.2 µM (≈ 0.156 µg/mL)
MIC (Escherichia coli CFT073): 6.3 µM (≈ 4.91 µg/mL)
MIC [2]: 100 µM (≈ 77.9 µg/mL)

Compound: CCCCCC[C@H]1OC[C@@H](C)NC(=O)[C@H](CNC(=O)N[C@H]2C[C@H](N)C2)NC(=O)[C@H](CN)NC(=O)[C@H](C2CCCCCC2)NC(=O)[C@H](CCC)N(C)C(=O)[C@@H]1C (cyclo([Dap][Dap]([CO-X13])[X1][NMeNva][Gly(cHept)]))
logD [1]: 1.5
MIC (Escherichia coli): 0.39 µM (≈ 0.303 µg/mL)
MIC (Escherichia coli CFT073): 12 µM (≈ 9.34 µg/mL)
MIC [2]: 71 µM (≈ 55.2 µg/mL)

Compound: CCCCCC[C@H]1OC[C@@H](C)NC(=O)[C@H](CCOCCCN)NC(=O)[C@H](CN)NC(=O)[C@H](C2CCCCCC2)NC(=O)[C@H](CCC)N(C)C(=O)[C@@H]1C (cyclo([Dap][hSer](Propyl(3-NH2))[X1][NMeNva][Gly(cHept)]))
logD [1]: 1.7
MIC (Escherichia coli): 0.2 µM (≈ 0.148 µg/mL)
MIC (Escherichia coli CFT073): 8.8 µM (≈ 6.49 µg/mL)
MIC [2]: 100 µM (≈ 73.8 µg/mL)
